# A selection: hits, their analogues and other compounds. The true share with any hit is near 1.9%.
# ASAP1 GAP inh – inhibitors of human ASAP1 ArfGAP activity. Q9ULH1. ASAP1-stimulated ARF1 GTP hydrolysis, GDP FP detection. inhibition, % at 16.5 µM. 360,000 tested, 0.19% active; in the data active = inhibition above about 25%;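 also: 0% = vehicle with enzyme and substrate and 100% = no enzyme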
# FGF22 binding – FGF22 (human) thermal shift binding; 340,000 tested, 1.5% active; activity (Tm shift, normalised), % at 9.99 µM; recombinant FGF22 thermal shift, SYPRO orange fluorescence; percent of sucrose octasulfate shift, DMSO zero; AID 651658; Q9HCT0;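 active = mean Tm shift, scaled 0 neutral to 100 positive control, at about 1.3% or above, every replicate too, limit read from the data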
# Target sequence (Q9HCT0 whole entry, looked up): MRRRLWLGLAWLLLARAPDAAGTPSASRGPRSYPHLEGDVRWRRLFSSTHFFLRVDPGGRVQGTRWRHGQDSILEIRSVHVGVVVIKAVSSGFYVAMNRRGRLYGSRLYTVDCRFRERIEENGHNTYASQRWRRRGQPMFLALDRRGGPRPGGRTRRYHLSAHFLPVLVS
# Rtt109 Vps75 – blocks Candida albicans Rtt109/Vps75 acetyltransferase activity; purified Rtt109/Vps75, ThioGlo CoA-SH fluorescence, 4 h; inhibition, % at 34.9 µM; 330,000 tested, 0.16% active;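 active = inhibition of at least 50% in every replicate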
# Efflux pump inh – antifungal efflux pump inhibition, Nile Red retention; 330,000 tested, 0.44% active; inhibition, % at 10 µM; S. cerevisiae Candida pump triplex;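 active = plate passing quality check with inhibition over a set limit, or well fluorescence over plate mean plus 4 SD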;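 also: Nile Red retained in pooled yeast measured as flow cytometry median fluorescence; 0% = buffer negative control and 100% = Enniatin B positive control; higher means more Nile Red kept so more efflux inhibition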
# ARFGAP1 inh – rat ARFGAP1 inhibition. Arfgap1-stimulated ARF1 GTP hydrolysis, GDP FP detection. AID 651572. 360,000 tested, 0.26% active. inhibition, % at 16.5 µM;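 active = inhibition above a per-plate limit, mean inhibition of low control wells plus 3 SD, cut at about 25% in these data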;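 also: 0% = DMSO wells with enzyme and 100% = wells lacking Arfgap1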
# Target sequence (Q62848 1-136 limits assumed): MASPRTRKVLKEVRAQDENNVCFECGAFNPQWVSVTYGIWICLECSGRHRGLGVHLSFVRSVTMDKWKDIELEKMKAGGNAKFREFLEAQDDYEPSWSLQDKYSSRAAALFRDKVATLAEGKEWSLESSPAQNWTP
#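 System: truncated rat Arfgap1 GAP domain / Benchmarks: high control wells lacking Arfgap1, low control full reaction with DMSO / Times: compound-enzyme preincubation 20 min, reaction 120 min, detection 60 min, 25 °C / Repeats: one replicate per compound / Also added: human ARF1(Δ1-17)-GTP substrate / Measured by: Tracer-displacement fluorescence polarization with EDTA stop, 620/688 nm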
# ASAP1 inh confirm – ASAP1 inhibition confirmed; ASAP1-stimulated Arf1 GTPase, GDP fluorescence polarization; inhibition, % at 16.5 µM; 620 tested, 37% active; shares compounds with ASAP1 GAP inh;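 active = mean inhibition over triplicates exceeds the hit threshold derived for the earlier primary screening run, cut at about 25% in these data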
# * hit, by the source's call; · = no result shown.
SMILES,ASAP1 GAP inh,FGF22 binding,Rtt109 Vps75,Efflux pump inh,ARFGAP1 inh,ASAP1 inh confirm
CCc1ccc(N2C(=O)C3C4C=CC(CC4)C3C2=O)cc1 (stereo unspecified),-1,0,1,0,-1,·
CC(=O)C1C(c2ccccc2)c2c(n[nH]c2C)CC1(C)O (stereo unspecified),3,·,7,1,-15,·
CC(C)N1CCN(Cc2cccs2)CC1CCO (stereo unspecified),3,0,-4,·,3,·
N#Cc1c(-c2cccc(Br)c2)cc(-c2cccnc2)nc1N,28*,·,2,0,-1,24
CN(C)c1ccc(-c2[nH][nH]c(=O)c2NC(=O)c2ccc3ccccc3n2)cc1,36*,·,·,·,-7,0
CN(C)C(CNc1ccc(C(F)(F)F)cn1)c1ccccc1 (stereo unspecified),-9,0,-4,0,13,·
Cc1cc(NC2=CC(=O)C(=O)c3ccccc32)no1,29*,0,-1,·,1,10
CNC(=O)C[C@@H]1CC[C@H]2[C@@H](COC[C@H](O)CN2C(=O)Nc2ccc3c(c2)OCO3)O1,·,0,·,·,·,·
O=C(O)CN1C(=O)CSC1=S,-8,0,2,0,4,·
Cc1cc(C)cc(NC(=O)N2CCN(Cc3ccc4c(c3)OCO4)CC2)c1,-8,0,7,0,12,·
COc1ccccc1OCC(=O)OCC(=O)NCCN1C(=O)CSC1=O,-3,·,-4,0,-15,·
Cc1ccc(NC(=O)COc2ccc(CCO)cc2-n2nc3ccccc3n2)cc1C,26*,·,-3,0,5,-1
Nc1cc(C(=O)O)c(N)c2c1C(=O)c1ccccc1C2=O,·,·,7,0,·,·
CCNC(=O)/C(C#N)=C/c1c(N2CC(C)OC(C)C2)nc2ccccn2c1=O (stereo unspecified),49*,·,-1,0,-6,1
Cc1ccc(S(=O)(=O)Nc2ccc(NC(=O)c3cccs3)cc2)cc1,25*,1,-3,0,6,7
Cc1cccc(NC(=O)CN2C(=S)NC(C)(C)CC2C)c1 (stereo unspecified),0,·,9,0,3,·
Cc1cc(NC(=O)CCC(=O)N(Cc2cccs2)C(C(=O)NC2CCCC2)c2cccnc2)no1 (stereo unspecified),0,·,32,0,17,·
CC1CC(C)CN(C(=O)c2cccc(N3C(=O)c4ccccc4C3=O)c2)C1 (stereo unspecified),25*,0,3,0,-6,8
CCOC(=O)C1(C)CCN1C(=O)c1ccc(OC)cc1 (stereo unspecified),-9,0,·,·,10,·
CC(C)c1ccc([C@@H]2O[C@H](CCc3ccccc3)Cc3[nH][nH]c(=O)c32)cc1,28*,-1,·,·,9,7
Cc1ccc(-c2nnc(N(C)C(=O)c3cccnc3)s2)cn1,26*,·,-5,0,1,9
CC(=O)c1ccc(N2CCN(CC(O)COC(c3ccccc3)c3ccccc3C)CC2)cc1 (stereo unspecified),8,0,-4,0,7,·
O=C(CNC(=O)c1ccc(Cl)cc1Cl)NCCCn1ccnc1,29*,·,-4,0,5,-4
COc1ccc(C(=O)NCc2nnc(SCC(=O)N3CCC(C)CC3)o2)cc1OC,-4,·,-2,0,-1,·
C(=C\c1nccc2c1[nH]c1ccccc12)/c1ccccc1,16,0,·,0,13,·
O=C(C[C@H]1C[C@@H]2c3cc(NC(=O)Cc4ccncc4)ccc3O[C@@H]2[C@@H](CO)O1)NCc1ccc2c(c1)OCO2,·,0,·,·,·,·
Cc1cc(OCC(=O)Nc2ccc(N3CCCC3)cc2)cc(C)c1Cl,25*,·,5,0,1,7
CC(Oc1ccc(Cl)cc1Cl)c1nc(-c2ccc(NC(=O)c3ccncc3)cc2)no1 (stereo unspecified),25*,0,-2,0,4,8
Cc1ccc(C2=NC(=O)/C(=C/c3cc(O)c(O)c(Br)c3)S2)cc1,30*,43*,-2,·,-10,69*
COc1ccc(Cl)cc1S(=O)(=O)NCc1cccnc1,26*,·,-12,0,11,8

# From PubChem BioAssay
